Data as given in PMC5655776 (Journal of Clinical Pharmacology, 2017).
Where two headings read alike, the source gives them in different places.

Columns and labels:
[1] = major circulating metabolites of ertugliflozin; cited from earlier work
[2] = assay type: in vivo, human; conditions: for MRAUCinf (metabolite‐to‐parent ratio for AUC): corrected for molecular weight, geometric mean (geometric %CV)
[3] = cited from earlier work
[4] = Urinary excretion and renal clearance of ertugliflozin and metabolites; assay type: in vivo, human; conditions: subjects with normal renal function
[5] = tested on: urinary glucose excretion; assay: Change from baseline in 24-hour urinary glucose excretion; assay type: in vivo, human; conditions: for Change from baseline to day 1 in 24‐hour urinary glucose excretion, geometric mean / Change from baseline to day 1 in 24‐hour urinary glucose excretion, mean (SD) / Change from baseline to day 1 in 24‐hour urinary glucose excretion, median: 15 mg single oral dose
Outline: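 Single oral 15 mg dose given as three 5-mg tablets after a 4-hour fast. Baseline urine was collected on day –2 (–48 to –24 h) and post-dose urine in 0‑4, 4‑8, 8‑12 and 12‑24 h intervals, with glucose measured centrally. 24-h UGE is the sum of the intervals. Log-transformed change was compared by 1-way ANOVA against T2DM with normal renal function, without plasma glucose correction. eGFR bands: mild 60‑89, moderate 30‑59 mL/min.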

[6] = as high as 300 mg (single dose), 100 mg once daily (up to 14 days), 25 mg once daily (up to 12 weeks); ref data on file, 9, 10; cited from earlier work
[7] = tested on: SGLT2‐mediated glucose transport; assay: 24-hour inhibition of glucose reabsorption; assay type: in vivo, human; conditions: day 1
[8] = tested on: T2DM and healthy subjects; assay: Safety and tolerability of a single 15-mg dose; assay type: in vivo, human
Outline: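 Open-label, nonrandomized single oral 15 mg dose (three 5-mg tablets) after a 4-hour fast. Usual antihyperglycemic agents were given 4 h post-dose. AEs were recorded throughout and coded with MedDRA 17.1. ECGs were taken at screening, predose and day 5. Sitting and supine/standing blood pressure and pulse were taken predose and at 1, 2, 4 and 96 h post-dose.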

[9] = T2DM, moderate renal impairment
[10] = single 15‐mg dose, all renal function groups

Structure (SMILES): CCOc1ccc(Cc2cc([C@]34OC[C@](CO)(O3)[C@@H](O)[C@H](O[C@@H]3O[C@H](C(=O)O)[C@@H](O)[C@H](O)[C@H]3O)[C@H]4O)ccc2Cl)cc1 [PF‐06481944, 3‐O‐β‐glucuronide]
- pharmacological activity of metabolite [1]: pharmacologically inactive
- median tmax range of metabolites ([2]; after ertugliflozin 15 mg, across all groups): 2 to 4 h
- MRAUCinf (metabolite‐to‐parent ratio for AUC) ([2]; T2DM, mild renal impairment): 0.98 (45)
- MRAUCinf (metabolite‐to‐parent ratio for AUC) [2, 9]: 1.26 (52)
- MRAUCinf (metabolite‐to‐parent ratio for AUC) ([2]; T2DM, normal renal function): 0.93 (39)
- MRAUCinf (metabolite‐to‐parent ratio for AUC) ([2]; T2DM, severe renal impairment): 1.03 (37)
- MRAUCinf (metabolite‐to‐parent ratio for AUC) ([2]; healthy, normal renal function): 0.64 (29)

Structure (SMILES): CCOc1ccc(Cc2cc([C@]34OC[C@](CO)(O3)[C@@H](O)[C@H](O)[C@H]4O)ccc2Cl)cc1 [ertugliflozin, Ertugliflozin]
- Urinary excretion of unchanged drug, share of elimination ([3]; human absorption, distribution, metabolism, and excretion studies): 1.5%
- median time to maximum concentration (tmax) ([3]; oral administration, fasted state, ref data on file, 15, 16): approximately 1 hour
- terminal elimination half‐life (t1/2) ([3]; oral administration, ref data on file, 15, 16): approximately 17 hours
- dose proportionality in exposure (AUC and Cmax) ([3]; over the range of 0.5 to 300 mg, ref data on file, 15, 16): dose proportionality
- Tmax ([2]; human, plasma, po, 15 mg, median tmax, 15 mg single oral dose, across all groups): 1 to 1.51 h
- predicted mean (90%CI) AUC from log‐linear regression vs BSA‐unnormalized eGFR ([2]; mild renal impairment (eGFR = 75 mL/min)): 1585 (1461‐1719) ng·h/mL
- predicted mean (90%CI) AUC from log‐linear regression vs BSA‐unnormalized eGFR ([2]; moderate renal impairment (eGFR = 45 mL/min)): 1875 (1698‐2071) ng·h/mL
- predicted mean (90%CI) AUC from log‐linear regression vs BSA‐unnormalized eGFR ([2]; normal renal function (eGFR = 105 mL/min)): 1340 (1194‐1503) ng·h/mL
- predicted mean (90%CI) AUC from log‐linear regression vs BSA‐unnormalized eGFR ([2]; severe renal impairment (eGFR = 15 mL/min)): 2219 (1907‐2581) ng·h/mL
- Ae96% [4]: approximately 1%
- Change from baseline to day 1 in 24‐hour urinary glucose excretion, geometric mean ([5]; T2DM, mild renal impairment): 35.98 g
- Change from baseline to day 1 in 24‐hour urinary glucose excretion, mean (SD) ([5]; T2DM, mild renal impairment): 48.67 (37.72) g
- Change from baseline to day 1 in 24‐hour urinary glucose excretion, median ([5]; T2DM, mild renal impairment): 36.4 g
- Change from baseline to day 1 in 24‐hour urinary glucose excretion, geometric mean [5, 9]: 27.55 g
- Change from baseline to day 1 in 24‐hour urinary glucose excretion, mean (SD) [5, 9]: 32.64 (21.32) g
- Change from baseline to day 1 in 24‐hour urinary glucose excretion, median [5, 9]: 28.8 g
- Change from baseline to day 1 in 24‐hour urinary glucose excretion, geometric mean ([5]; T2DM, normal renal function): 72.31 g
- Change from baseline to day 1 in 24‐hour urinary glucose excretion, mean (SD) ([5]; T2DM, normal renal function): 75.12 (24.36) g
- Change from baseline to day 1 in 24‐hour urinary glucose excretion, median ([5]; T2DM, normal renal function): 68.1 g
- Change from baseline to day 1 in 24‐hour urinary glucose excretion, geometric mean ([5]; T2DM, severe renal impairment): 10.09 g
- Change from baseline to day 1 in 24‐hour urinary glucose excretion, mean (SD) ([5]; T2DM, severe renal impairment): 11.29 (5.81) g
- Change from baseline to day 1 in 24‐hour urinary glucose excretion, median ([5]; T2DM, severe renal impairment): 10.3 g
- Change from baseline to day 1 in 24‐hour urinary glucose excretion, geometric mean ([5]; healthy, normal renal function): 46.33 g
- Change from baseline to day 1 in 24‐hour urinary glucose excretion, mean (SD) ([5]; healthy, normal renal function): 48.16 (14.04) g
- Change from baseline to day 1 in 24‐hour urinary glucose excretion, median ([5]; healthy, normal renal function): 45.8 g
- change from baseline in 24‐hour UGE, 1‐way ANOVA ([5]; T2DM, mild renal impairment): 36.0 g
- change from baseline in 24‐hour UGE, 1‐way ANOVA [5, 9]: 27.6 g
- change from baseline in 24‐hour UGE, 1‐way ANOVA ([5]; T2DM, normal renal function): 72.3 g
- change from baseline in 24‐hour UGE, 1‐way ANOVA ([5]; T2DM, severe renal impairment): 10.1 g
- tolerability of higher oral doses [6]: well tolerated
- geometric mean change from baseline in 24‐hour percentage inhibition of glucose reabsorption ([7]; T2DM, mild renal impairment): 25.58%
- geometric mean change from baseline in 24‐hour percentage inhibition of glucose reabsorption [7, 9]: 28.84%
- geometric mean change from baseline in 24‐hour percentage inhibition of glucose reabsorption ([7]; T2DM, normal renal function): 33.34%
- geometric mean change from baseline in 24‐hour percentage inhibition of glucose reabsorption ([7]; T2DM, severe renal impairment): 24.25%
- geometric mean change from baseline in 24‐hour percentage inhibition of glucose reabsorption ([7]; healthy subjects): 29.19%
- subjects experiencing hypoglycemia ([8]; T2DM mild renal impairment group, receiving glyburide): 1 subject
- subjects experiencing hypoglycemia ([8]; T2DM severe renal impairment group, receiving long‐acting insulin): 2 subjects
- subjects experiencing hypoglycemia ([8]; all groups (n = 36)): 3 subjects
- intensity of AEs ([8]; single 15‐mg dose, all AEs): mild
- deaths, serious AEs, severe AEs, discontinuations due to AEs [8, 10]: no deaths, serious AEs, severe AEs, or temporary or permanent discontinuations due to AEs
- laboratory findings, vital signs, ECG findings [8, 10]: no abnormal laboratory findings or changes in vital signs (including postural changes) or ECG findings of clinical significance
- tolerability [8, 10]: well tolerated
